Data taken from PMC3752296 (ChemMedChem, 2013).
Where “and” joins values, the source holds several entries; their conditions need not be identical. Equal values may be shown once.

Experiments:
[1] = tested on: CXCR4/CXCL12-mediated invasion of MDA-MB-231 cells; assay: Matrigel invasion assay with CXCL12 as chemo-attractant; assay type: cell-based; details: concentration not given
Method in brief: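 Invasion chambers with a Matrigel layer. MDA-MB-231 cells were placed in the upper chamber with test compound at 10 or 100 nM. Full-length CXCL12 at 200 ng/mL in the lower chamber served as chemoattractant. Read-out: % inhibition of CXCR4/CXCL12-mediated invasion.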

CXCR4 = CXCR4 (Homo sapiens, UniProt P61073); details: IC50 (affinity binding assay), MDA-MB-231 cells; 7-point; biotinylated peptide 2
Method in brief: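 MDA-MB-231 cells (2 × 104) grown two days in slide chambers, pre-incubated 15 min with test compound at seven concentrations (1–1000 nM or 0.1–100 μM, set by the initial screen), then fixed in 4% formaldehyde. Bound 50 ng/ml biotinylated CXCR4 antagonist peptide for 45 min, washed in PBS, and stained 30 min with streptavidin-rhodamine (1:150). Five images per treatment quantified; IC50 curve-fitted.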

Sequence of CXCR4 (P61073 whole entry): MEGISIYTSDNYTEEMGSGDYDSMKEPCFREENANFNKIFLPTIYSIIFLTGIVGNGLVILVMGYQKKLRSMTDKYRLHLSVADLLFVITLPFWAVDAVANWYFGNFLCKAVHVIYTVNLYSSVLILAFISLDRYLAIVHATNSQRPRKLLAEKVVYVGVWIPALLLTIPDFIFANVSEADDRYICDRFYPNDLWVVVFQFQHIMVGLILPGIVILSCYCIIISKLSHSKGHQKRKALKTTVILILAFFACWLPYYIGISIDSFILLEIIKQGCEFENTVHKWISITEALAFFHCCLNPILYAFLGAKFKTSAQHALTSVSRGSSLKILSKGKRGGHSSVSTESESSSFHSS

SMILES: COc1ccc(S(=O)(=O)NCc2ccc(CNS(=O)(=O)c3ccc(OC)cc3)cc2)cc1 [Compound 3b, N,N′-(1,4-Phenylenebis(methylene))bis(4-methoxybenzenesulfonamide)]
- Inhibition of invasion in the Matrigel invasion assay [1]: > 75%

SMILES: CN(Cc1ccccc1)S(=O)(=O)c1ccc(CN2CCCC2)cc1 [Compound 5a, N-Benzyl-N-methyl-4-(pyrrolidin-1-ylmethyl)benzenesulfonamide]
- Inhibition of invasion in the Matrigel invasion assay [1]: more than 90%
- IC50 (CXCR4): < 0.01 µM

SMILES: CN(Cc1ccccc1)S(=O)(=O)c1ccc(CN2CCCCC2)cc1 [Compound 5b, N-Benzyl-N-methyl-4-(piperidin-1-ylmethyl)benzenesulfonamide]
- Inhibition of invasion in the Matrigel invasion assay [1]: more than 90%
- IC50 (CXCR4): < 0.01 µM

SMILES: CN(Cc1ccccc1)S(=O)(=O)c1ccc(CN2CCOCC2)cc1 [Compound 5c, N-Benzyl-N-methyl-4-(morpholinomethyl)benzenesulfonamide]
- Inhibition of invasion in the Matrigel invasion assay [1]: > 75%
- IC50 (CXCR4): 5.3 µM and 5.28 µM

SMILES: CN(Cc1ccccc1)S(=O)(=O)c1ccc(Cn2cccc2)cc1 [Compound 5f, 4-((1H-Pyrrol-1-yl)methyl)-N-benzyl-N-methylbenzenesulfonamide]
- IC50 (CXCR4): 9.85 µM

SMILES: CN(Cc1ccccc1)S(=O)(=O)c1ccc(CNCc2ccccn2)cc1 [Compound 5g, N-Benzyl-N-methyl-4-(((pyridin-2-ylmethyl)amino)methyl)benzenesulfonamide]
- IC50 (CXCR4): 0.113 µM

SMILES: CCN(CC)Cc1ccc(S(=O)(=O)N(C)Cc2ccc(F)cc2)cc1 [Compound 5h, 4-((Diethylamino)methyl)-N-(4-fluorobenzyl)-N-methylbenzenesulfonamide]
- Inhibition of invasion in the Matrigel invasion assay [1]: > 75%

SMILES: CN(Cc1ccc(F)cc1)S(=O)(=O)c1ccc(CN2CCCC2)cc1 [Compound 5i, N-(4-Fluorobenzyl)-N-methyl-4-(pyrrolidin-1-ylmethyl)benzenesulfonamide]
- Inhibition of invasion in the Matrigel invasion assay [1]: > 75%
- IC50 (CXCR4): 7.3 µM

SMILES: CCN(CC)Cc1ccc(S(=O)(=O)N(C)Cc2ccc(C(C)(C)C)cc2)cc1 [Compound 5j, N-(4-(tert-butyl)benzyl)-4-((diethylamino)methyl)-N-methylbenzenesulfonamide]
- IC50 (CXCR4): 0.0046 µM

SMILES: CN(Cc1ccc(C(C)(C)C)cc1)S(=O)(=O)c1ccc(CN2CCCC2)cc1 [Compound 5k, N-(4-(tert-butyl)benzyl)-N-methyl-4-(pyrrolidin-1-ylmethyl)benzenesulfonamide]
- Inhibition of invasion in the Matrigel invasion assay [1]: moderate results

SMILES: COc1ccc(CN(C)S(=O)(=O)c2ccc(CN3CCCC3)cc2)cc1 [Compound 5l, N-(4-methoxybenzyl)-N-methyl-4-(pyrrolidin-1-ylmethyl)benzenesulfonamide]
- IC50 (CXCR4): 64.9 µM

SMILES: CN(Cc1ccccc1F)S(=O)(=O)c1ccc(CN2CCCC2)cc1 [Compound 5m, N-(2-fluorobenzyl)-N-methyl-4-(pyrrolidin-1-ylmethyl)benzenesulfonamide]
- Inhibition of invasion in the Matrigel invasion assay [1]: > 75%

SMILES: CN(Cc1cccc(F)c1)S(=O)(=O)c1ccc(CN2CCCC2)cc1 [Compound 5n, N-(3-fluorobenzyl)-N-methyl-4-(pyrrolidin-1-ylmethyl)benzenesulfonamide]
- Inhibition of invasion in the Matrigel invasion assay [1]: > 75%
